Laboratory results published in the EternaBench riboswitch data.

Tested on: MS2 coat protein
Experiment: apparent Kd, MS2 coat protein; higher = weaker binding; RNA-MaP array; FMN 200 µM where present
In short: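 Apparent Kd: the median of filtered binding-curve fits from single clusters. Designs were transcribed on Illumina sequencing-chip clusters by stalled E. coli RNA polymerase and titrated with SNAP-549-labelled MS2 coat protein from 0.7 or 1.5 nM, doubling to 3 µM, in 100 mM Tris-HCl pH 7.5, 80 mM KCl, 4 mM MgCl2, BSA, DTT, yeast tRNA and Tween-20. Each series ran without and then with constant ligand, and green signal was normalised to red-channel RNA signal and control-cluster median Fmax.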

[1] = designed as: ON switch for flavin mononucleotide, no ligand
[2] = ligand present: flavin mononucleotide, designed as: ON switch for flavin mononucleotide
[3] = designed as: OFF switch for flavin mononucleotide, no ligand
[4] = ligand present: flavin mononucleotide, designed as: OFF switch for flavin mononucleotide

GGAGCUCCUGACAUGAGGAUCACCCAUGUUCACUUAUUAAAUCAGGAUAUCGUCUCGAAACGAGACGAGAAGGGAUAUGCUCCU
apparent Kd [1]: 0.00767 µM | apparent Kd [2]: 0.00701 µM

GGAGGACAUGAGGAUCACCCAUGUGGAUGAUCGCUAGGAUAUGCGUAAAGGAGGAGUGGUGCAGAAGGAGUGGGAU
apparent Kd [1]: 0.464 µM | apparent Kd [2]: 0.36 µM

GGAGGACAUGAGGAUCACCCAUGUGGAUGGGCGCUAGGAUAUGCGAGAGGAUGGAGAGAAGCAGAAGGAGUGGGUU
apparent Kd [1]: 0.15 µM | apparent Kd [2]: 0.107 µM

GGAGGACAUGAGGAUCACCCAUGUGGAUGGGCGCUAGGAUAUGCGAGAGGGAAGAGUGGAGCAGAAGGAGUGGGUU
apparent Kd [1]: 0.0508 µM | apparent Kd [2]: 0.0473 µM

GGAGGACGAAACAUGAGGAUCACCCAUGUGUUAUAAUUAAUAUAGGAUAUGUUUAUACUUUUUGGGCAGAAGGAUGAUAAUGCU
apparent Kd [1]: 0.0219 µM | apparent Kd [2]: 0.0169 µM

GGAGUGUGAGGAUAUAUGGUGAAGGUGAAGAGAGAGGAGGAGUAGAAGGUACAUGAGGAUCACCCAUGUUUAGG
apparent Kd [3]: 0.047 µM | apparent Kd [4]: 0.0413 µM

GGAUAGAACAGAGGAUAUACGUGCUAGAGAUACUAGCAAAAUUUCCUCACAUGAGGAUCACCCAUGUAGAAGGCUGUCCUAUCG
apparent Kd [3]: 0.0118 µM | apparent Kd [4]: 0.208 µM

GGAUAGGACAGAGGAUAUACGUGCUAGAGAUACUAGCAAAAUUUCCUCACAUGAGGAUCACCCAUGUAGAAGGCUCUCCUAUCG
apparent Kd [3]: 0.0087 µM | apparent Kd [4]: 0.0315 µM

GGAUAGGACAGAGGAUAUACGUGCUAGAGAUACUAGCAAAAUUUCCUCACAUGAGGAUCACCCAUGUAGAAGGCUGUCAUAUCG
apparent Kd [3]: 0.0148 µM | apparent Kd [4]: 0.306 µM

GGAUAGGACAGAGGAUAUACGUGCUAGAGAUAGUAGCAAAAUUUCCUCACAUGAGGAUCACCCAUGUAGAAGGCUGUCCUAUCG
apparent Kd [3]: 0.0196 µM | apparent Kd [4]: 0.365 µM

GGAUAGGACAGAGGAUAUACGUGCUAGAGAUCCUAGCAAAAUUUCCUCACAUGAGGAUCACCCAUGUAGAAGGCUGUCCUAUCG
apparent Kd [3]: 0.0155 µM | apparent Kd [4]: 0.417 µM

GGAUAGGACAGAGGAUAUACGUGCUAUAGAUACUAGCAAAAUUUCCUCACAUGAGGAUCACCCAUGUAGAAGGCUGUCCUAUCG
apparent Kd [3]: 0.0168 µM | apparent Kd [4]: 0.353 µM

GGAUAGGACAGAGGAUAUACGUGCUCGAGAUACUAGCAAAAUUUCCUCACAUGAGGAUCACCCAUGUAGAAGGCUGUCCUAUCG
apparent Kd [3]: 0.0287 µM | apparent Kd [4]: 0.255 µM

GGAUAGGACAGAGGAUAUGCCGAUAGGAUCUACUAUCGAAGAAUCCUCACAUGAGGAUCACCCAUGUAGAAGGCUGUCCUAUCG
apparent Kd [3]: 0.0238 µM | apparent Kd [4]: 0.131 µM

GGAUAGGACUGAGGAUAUACGUGCUAGAGAUACUAGCAAAAUUUCCUCACAUGAGGAUCACCCAUGUAGAAGGCUGUCCUAUCG
apparent Kd [3]: 0.00713 µM | apparent Kd [4]: 0.0423 µM

GGAUAGUGAGGAUAUCGAUGUUAGGAGGAGGAGGUAGGAGGCGAGAAGGCACAUGAGGAUCACCCAUGUAUGGU
apparent Kd [3]: 0.0318 µM | apparent Kd [4]: 0.0294 µM

GGAUCCAACACAGGAUAUGCUGGACUUUGUCCAGCAGAAGGGUGAAGAACAUGAGGAUCACCCAUGUGGAUCCAUAUAUUUAAC
apparent Kd [1]: 0.24 µM | apparent Kd [2]: 0.0168 µM

GGAUCGAAAGUGAGGAUAUGCUGGUCCUUGGAUCAGCAGAAGGCACAUGAGGAUCACCCAUGUUUCCACGGUCC
apparent Kd [3]: 0.0195 µM | apparent Kd [4]: 0.091 µM

GGAUCGAAUGUGAGGAUAUGCUGGUCCUUGGAUCAGCAGAAGGCACAUGAGGAUCACCCAUGUGGUAACGGUCC
apparent Kd [4]: 0.554 µM

GGAUCGAGAGUGAGGAUAUGCUGGUCCUUGGAUCAGCAGAAGGCACAUGAGGAUCACCCAUGUGGUUCCGAUCC
apparent Kd [3]: 0.0288 µM | apparent Kd [4]: 0.244 µM

GGAUCGAGUGUGAGGAUAUACCACUGGAUACAGUGGUAGAAGGCACAUGAGGAUCACCCAUGUCCCUACGAUCC
apparent Kd [3]: 0.0329 µM | apparent Kd [4]: 0.204 µM

GGAUCGAGUGUGAGGAUAUGCUGGUCCUUGGAUCAGCAGAAGGCACAUGAGGAUCACCCAUGUCCAAGCGGUCC
apparent Kd [3]: 0.152 µM | apparent Kd [4]: 0.701 µM

GGAUCUGCAGGAUAUAUAAAAUGGCGUGAUGGAUUGUCUGUACAUGAGGAUCACCCAUGUAGAAGGGCGUUCCA
apparent Kd [3]: 0.0291 µM | apparent Kd [4]: 0.0583 µM

GGAUGACAAAGUCAUCCAAUUCGAACAUGAGGAUCACCCAUGUAGGAUAUGCUUCUCAAAGAGAAGCAGAAGGACAUGUGCUUU
apparent Kd [3]: 0.0328 µM | apparent Kd [4]: 0.182 µM

GGAUGACAAAGUCAUCCAUUACGAACAUGAGGAUCACCCAUGUAGGAUAUGCUUCUCAAAGAGAAGCAGAAGGACAUGUGUCUU
apparent Kd [3]: 0.0301 µM | apparent Kd [4]: 0.157 µM

GGAUGAGAAACUCAUCCAUAACGAACAUGAGGAUCACCCAUGUAGGAUAUGCUACUCAAAGAGUAGCAGAAGGACAUGUGUCUU
apparent Kd [3]: 0.0296 µM | apparent Kd [4]: 0.144 µM

GGAUUACAUGAGGAUCACCCAUGUGAGGAUAUCGAUGUCCUCAGUCGAGUGCGGGACUCGAGAAGGCACUUGGA
apparent Kd [3]: 0.077 µM | apparent Kd [4]: 0.0575 µM

GGAUUUCCUGAGGAUAUUGUAUCACCUGAUUGAUAAGAAGGCAGAACAUGAGGAUCACCCAUGUGGGUACUCGG
apparent Kd [3]: 0.134 µM | apparent Kd [4]: 0.135 µM

GGAUUUCCUGAGGAUAUUGUAUCACCUGAUUGAUAAGAAGGCAGAACAUGAGGAUCACCCAUGUGGGUAUUCGG
apparent Kd [3]: 0.0929 µM | apparent Kd [4]: 0.0884 µM

GGCGCAGCGGAGAAGGACGUGGCUCGCCACCACGUAGGAUAUCCCUGUGUACCGAAUUGUUACAUGAGGAUCACCCAUGUGGAC
apparent Kd [1]: 0.00616 µM | apparent Kd [2]: 0.00628 µM

GGCGGCGCGGGCCACCGCAGAACCAGAAGGACAUGAGGAUCACCCAUGUAACAAAACAGGGCGGUGUAGGAUAUGGCAGGCCCG
apparent Kd [3]: 0.0419 µM | apparent Kd [4]: 0.0895 µM

GGCGGGAAUGAGAAGGGUCACAUGAGGAUCACCCAUGUGCUCUUCGCCGUGACAGGAUAUCAUUGCCGUCAGGUUAGAUUUUUG
apparent Kd [3]: 0.00842 µM | apparent Kd [4]: 0.0247 µM

GGCGUGUGAGGAUAUCUGAUGUCUAACUUCGGUUAGACAUCAGAGAAGGCACAUGAGGAUCACCCAUGUCCGCC
apparent Kd [3]: 0.0675 µM | apparent Kd [4]: 0.0619 µM

GGCUACGUUUCGUAGCAGCUAGGUGAGGAUAUUCAAUUUUUCACAUGAGGAUCACCCAUGUAUGUGAAGAAGGCGCCUAGAAAU
apparent Kd [1]: 0.0118 µM | apparent Kd [2]: 0.00504 µM

GGCUGGUAGCUAGGAUAUGGGCGGUCACAUGAGGAUCACCCAUGUCAACAUCAAAACCAGAUUAACCAGAAGGAGCUGCGGGUU
apparent Kd [1]: 0.036 µM | apparent Kd [2]: 0.0378 µM

GGCUGUUUAGGAUAUACAUGAGGAUCACCCAUGUCGUUUAAUACAGACGGAUCCAACUGUAGAAGGAGAUGCCG
apparent Kd [3]: 0.102 µM | apparent Kd [4]: 0.0797 µM

GGGAAGGUUAGAGGAUAUAUUGUGUGUGAGAGAAUAGAAGGCUAAACAUGAGACACACACAUGAGGAUCACCCAUGUUAUGUUU
apparent Kd [1]: 0.147 µM | apparent Kd [2]: 0.091 µM

GGGAGUGGAGGGAAUAACAUGAGGAUCACCCAUGUAUGGGAGAGAAGGCAGAUUGGAGGGCGAUCUGAGGAUAUUUAGACUCUU
apparent Kd [1]: 0.0131 µM | apparent Kd [2]: 0.0107 µM

GGGAUCACCGUCAGGAUAUGUGACCGUACUAUCGGGCAGAAGGGACAUGAGGAUCACCCAUGUUGUCGUAGACU
apparent Kd [3]: 0.0207 µM | apparent Kd [4]: 0.0582 µM

GGGAUGCUAGGAUAUACAUCGGGCUCCAGGAUGUUCCGGGAACAUGAGGAUCACCCAUGUAGAAGGAGCGUAUG
apparent Kd [3]: 0.0804 µM | apparent Kd [4]: 0.0506 µM

GGGAUUAAGGCAGGAUAUCCGGGUUGGCCUCGACAUGAGGAUCACCCAUGUGGAGAAGGGCCGAUUGCCCGUAGGGUGAUCAAG
apparent Kd [3]: 0.274 µM | apparent Kd [4]: 0.108 µM

GGGCCCGAGGUGAGGAUAUUGUGCAUGGCGAGUGACAAGAAGGUACAUGAGGAUCACCCAUGUGAUACCGACCU
apparent Kd [3]: 0.451 µM | apparent Kd [4]: 0.371 µM

GGGCCCGGAGGAUAUACAUGAGGAUCACCCAUGUAUCUGGGUCUUAUUGGGCUCGGGUGUAGAAGGCCGGGCCC
apparent Kd [3]: 0.0118 µM | apparent Kd [4]: 0.0138 µM

GGGCCCGGAGGAUAUACAUGAGGAUCACCCAUGUAUGUGUGUGUUAUUGCGCGCGCGUGUAGAAGGCCGGGCCC
apparent Kd [3]: 0.0199 µM | apparent Kd [4]: 0.0802 µM

GGGCCGGUGGAGAAGGAGCUUACGAAACGUAGGCUAGGAUAUCCACAUGAGGAUCACCCAUGUGGGAAUAUCUGAUUUUCACAG
apparent Kd [3]: 0.0044 µM | apparent Kd [4]: 0.00448 µM

GGGCCGUAGUAGAAGGGAUAUACGAUAGGUAUAUCAGGAUAUACAUGAGGAUCACCCAUGUUCUAACAGUGAUGGUCCUCCCUA
apparent Kd [3]: 0.173 µM | apparent Kd [4]: 0.374 µM

GGGCCGUAGUAGAAGGGAUAUACGAUUGGUAUAUCAGGAUAUACAUGAGGAUCACCCAUGUUCUAACAGUGAUAGUCCUCCCUA
apparent Kd [3]: 0.023 µM | apparent Kd [4]: 0.0548 µM

GGGCGUGAAGGAUAUACAUGAGGAUCACCCAUGUGGGAGGAGAGUGGUGAGGAGGCUGGUAGAAGGUCAGGAGG
apparent Kd [3]: 0.0391 µM | apparent Kd [4]: 0.0329 µM

GGGCUGUCAGGAUAUGGGUCUGGGUCUGAAAGGGCUCGGGCUCAGAAGGGACAUGAGGAUCACCCAUGUGGCCC
apparent Kd [3]: 0.0352 µM | apparent Kd [4]: 0.0364 µM

GGGCUUUGGGAGAAGGUACAAUAAAUUAGGAGAACAUGAGGAUCACCCAUGUAAGGAUAUCCCAUGUUGUAUUAUGGUACAACC
apparent Kd [3]: 0.519 µM | apparent Kd [4]: 0.273 µM

GGGUACAACGGAGGAUAUCAUGUAAAUACAUGAGGAUCACCCAUGUCGAUGGAGACAUCGGAGAUUGAGAAGGCCGAUGUACCG
apparent Kd [1]: 0.16 µM | apparent Kd [2]: 0.00888 µM

GGGUACAUCGGAGGAUAUCAUGAAAAUACAUGAGGAUCACCCAUGUCGAUGGAGACAUCGGAGAUUGAGAAGGCCGAUGUACCG
apparent Kd [1]: 0.0119 µM | apparent Kd [2]: 0.00601 µM

GGGUACAUCGGAGGAUAUCAUGUAAAUACAUGAGGAUCACCCAUGUCGAAGGAGACAUCGGAGAUUGAGAAGGCCGAUGUACCG
apparent Kd [1]: 0.0877 µM | apparent Kd [2]: 0.579 µM

GGGUACAUCGGAGGAUAUCAUGUAAAUACAUGAGGAUCACCCAUGUCGACGGAGACAUCGGAGAUUGAGAAGGCCGAUGUACCG
apparent Kd [1]: 0.0422 µM | apparent Kd [2]: 0.367 µM

GGGUACAUCGGAGGAUAUCAUGUAAAUACAUGAGGAUCACCCAUGUCGAUGGAGACAUCGGAGAUUGAGAAGGCCGAUGUACCC
apparent Kd [1]: 0.178 µM | apparent Kd [2]: 0.00958 µM

GGGUACAUCGGAGGAUAUCAUGUAAAUACAUGAGGAUCACCCAUGUCGGUGGAGACAUCGGAGAUUGAGAAGGCCGAUGUACCG
apparent Kd [2]: 0.0127 µM
